In brackets after ≈: the same amount, converted by molar mass.
What was measured:
[1] = test system: Mycobacterium tuberculosis; experiment: Antimycobacterial activity against Mycobacterium tuberculosis H37Rv ATCC 27294 after 7 days by microplate Alamar blue assay; assay type: functional; conditions: H37Rv ATCC 27294, 168 h
In short: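 Run in 96-well plates against M. tuberculosis H37Rv using the Alamar Blue read-out. The MIC was taken as the lowest concentration giving >90% growth inhibition.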

Vero = experiment: Cytotoxicity against african green monkey Vero cells after 48 hrs by MTT assay; assay type: cell-based; conditions: Chlorocebus sabaeus
In short: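 Vero cells were exposed to compound. The IC50 was taken as the concentration inhibiting 50% of growth relative to an untreated control.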

[2] = Selectivity index, ratio of IC50 for african green monkey Vero cells to MIC for Mycobacterium tuberculosis H37Rv ATCC 27294; assay type: functional

SMILES	MIC [1] [µg/mL]	IC50 (Vero) [µg/mL]	Selectivity Index [2]
Cc1ccc(Nc2cc3nc4ccccc4n(-c4ccc(C(F)(F)F)cc4)c-3c/c2=N\C2CCOCC2)cn1	0.032 (≈ 0.0604 µM)	35.1 (≈ 66.3 µM)	1098
COC1CCC(/N=c2\cc3n(-c4ccc(C(F)(F)F)cc4)c4ccccc4nc-3cc2Nc2ccc(C)nc2)CC1 (stereo not drawn)	0.016 (≈ 0.0287 µM)	33.4 (≈ 60 µM)	2089
COc1ncccc1Nc1cc2nc3ccccc3n(-c3ccc(Br)cc3)c-2c/c1=N\C(C)C	0.049 (≈ 0.0953 µM)	> 64	1306
Cc1ncccc1Nc1cc2nc3ccccc3n(-c3ccc(Br)cc3)c-2c/c1=N\C(C)C	0.062 (≈ 0.124 µM)	39.4 (≈ 79 µM)	635
Cc1ccc(Nc2cc3nc4ccccc4n(-c4ccc(Br)cc4)c-3c/c2=N\C(C)C)cn1	0.049 (≈ 0.0983 µM)	3.12 (≈ 6.26 µM)	64
Cc1ccc(Nc2cc3nc4ccccc4n(-c4ccc(Br)cc4)c-3c/c2=N\C2CCOCC2)cn1	0.044 (≈ 0.0814 µM)	21.7 (≈ 40.2 µM)	493
COC1CCC(/N=c2\cc3n(-c4ccc(Br)cc4)c4ccccc4nc-3cc2Nc2ccc(C)nc2)CC1 (stereo not drawn)	0.097 (≈ 0.171 µM)	39.7 (≈ 69.8 µM)	409
COc1ncccc1Nc1cc2nc3ccccc3n(-c3ccc(OC(F)(F)F)cc3)c-2c/c1=N\C(C)C	0.028 (≈ 0.0539 µM)	> 64	2286
COc1ncccc1Nc1cc2nc3ccccc3n(-c3ccc(OC(F)(F)F)cc3)c-2c/c1=N\C1CCOCC1	0.016 (≈ 0.0285 µM)	> 64	4000
Fc1ccc(-n2c3c/c(=N\CCN4CCOCC4)c(Nc4cccnc4)cc-3nc3ccccc32)cc1	0.5 (≈ 1.01 µM)	15.1 (≈ 30.5 µM)	30
FC(F)(F)Oc1ccc(-n2c3c/c(=N\C4CCOCC4)c(Nc4cccnc4)cc-3nc3ccccc32)cc1	0.03 (≈ 0.0564 µM)	> 64	2133
COC1CCC(/N=c2\cc3n(-c4ccc(OC(F)(F)F)cc4)c4ccccc4nc-3cc2Nc2cccnc2)CC1 (stereo not drawn)	0.03 (≈ 0.0536 µM)	4.52 (≈ 8.08 µM)	151
CN1CCC(/N=c2\cc3n(-c4ccc(OC(F)(F)F)cc4)c4ccccc4nc-3cc2Nc2cccnc2)CC1	0.25 (≈ 0.459 µM)	4.48 (≈ 8.23 µM)	18
CC(C)CN1CCC(/N=c2\cc3n(-c4ccc(OC(F)(F)F)cc4)c4ccccc4nc-3cc2Nc2cccnc2)CC1	0.06 (≈ 0.102 µM)	5.6 (≈ 9.55 µM)	93
FC(F)(F)Oc1ccc(-n2c3c/c(=N\CCN4CCOCC4)c(Nc4cccnc4)cc-3nc3ccccc32)cc1	0.125 (≈ 0.223 µM)	16.1 (≈ 28.8 µM)	129
FC(F)(F)c1ccc(-n2c3c/c(=N\C4CCOCC4)c(Nc4cccnc4)cc-3nc3ccccc32)cc1	0.125 (≈ 0.242 µM)	> 64	512
COC1CCC(/N=c2\cc3n(-c4ccc(C(F)(F)F)cc4)c4ccccc4nc-3cc2Nc2cccnc2)CC1 (stereo not drawn)	0.03 (≈ 0.0552 µM)	28.3 (≈ 52.2 µM)	945
CN1CCC(/N=c2\cc3n(-c4ccc(C(F)(F)F)cc4)c4ccccc4nc-3cc2Nc2cccnc2)CC1	0.125 (≈ 0.236 µM)	10.4 (≈ 19.6 µM)	83
CC(C)CN1CCC(/N=c2\cc3n(-c4ccc(C(F)(F)F)cc4)c4ccccc4nc-3cc2Nc2cccnc2)CC1	0.06 (≈ 0.105 µM)	27 (≈ 47.3 µM)	450
FC(F)(F)c1ccc(-n2c3c/c(=N\CCN4CCOCC4)c(Nc4cccnc4)cc-3nc3ccccc32)cc1	0.125 (≈ 0.23 µM)	19.9 (≈ 36.5 µM)	159
Brc1ccc(-n2c3c/c(=N\C4CCOCC4)c(Nc4cccnc4)cc-3nc3ccccc32)cc1	0.163 (≈ 0.31 µM)	4.48 (≈ 8.51 µM)	27
COC1CCC(/N=c2\cc3n(-c4ccc(Br)cc4)c4ccccc4nc-3cc2Nc2cccnc2)CC1 (stereo not drawn)	0.062 (≈ 0.112 µM)	1.88 (≈ 3.39 µM)	30
COc1ncccc1Nc1cc2nc3ccccc3n(-c3ccc(Cl)cc3)c-2c/c1=N\C(C)C	0.03 (≈ 0.0638 µM)	> 64	2133

SMILES	MIC [1] [µg/mL]	IC50 (Vero) [µg/mL]	Selectivity Index [2]
Cc1ncccc1Nc1cc2nc3ccccc3n(-c3ccc(Cl)cc3)c-2c/c1=N\C(C)C	0.055 (≈ 0.121 µM)	> 64	1164
Cc1ncccc1Nc1cc2nc3ccccc3n(-c3ccc(Cl)cc3)c-2c/c1=N\C1CCOCC1	0.168 (≈ 0.339 µM)	27.4 (≈ 55.3 µM)	163
Cc1ccc(Nc2cc3nc4ccccc4n(-c4ccc(Cl)cc4)c-3c/c2=N\C(C)C)cn1	0.06 (≈ 0.132 µM)	7.09 (≈ 15.6 µM)	118
Cc1ccc(Nc2cc3nc4ccccc4n(-c4ccc(Cl)cc4)c-3c/c2=N\C2CCOCC2)cn1	0.03 (≈ 0.0605 µM)	9.73 (≈ 19.6 µM)	324
Clc1ccc(-n2c3c/c(=N\C4CCOCC4)c(Nc4cncc(Br)c4)cc-3nc3ccccc32)cc1	0.036 (≈ 0.0642 µM)	> 64	1778
COC1CCC(/N=c2\cc3n(-c4ccc(Cl)cc4)c4ccccc4nc-3cc2Nc2cncc(Br)c2)CC1 (stereo not drawn)	0.052 (≈ 0.0883 µM)	> 64	1231
COc1ncccc1Nc1cc2nc3ccccc3n(-c3ccc(F)cc3)c-2c/c1=N\C1CCOCC1	0.039 (≈ 0.0787 µM)	> 64	1641
Cc1ncccc1Nc1cc2nc3ccccc3n(-c3ccc(F)cc3)c-2c/c1=N\C(C)C	0.032 (≈ 0.0731 µM)	14.4 (≈ 32.8 µM)	449
Cc1ccc(Nc2cc3nc4ccccc4n(-c4ccc(F)cc4)c-3c/c2=N\C(C)C)cn1	0.06 (≈ 0.137 µM)	7.88 (≈ 18 µM)	131
Cc1ccc(Nc2cc3nc4ccccc4n(-c4ccc(F)cc4)c-3c/c2=N\C2CCOCC2)cn1	0.125 (≈ 0.261 µM)	14 (≈ 29.3 µM)	112
COC1CCC(/N=c2\cc3n(-c4ccc(F)cc4)c4ccccc4nc-3cc2Nc2ccc(C)nc2)CC1 (stereo not drawn)	0.06 (≈ 0.118 µM)	> 64	1067
Cc1ncccc1Nc1cc2nc3ccccc3n(-c3ccc(C(F)(F)F)cc3)c-2c/c1=N\C(C)C	0.014 (≈ 0.0287 µM)	> 64	4571
COC1CCC(/N=c2\cc3n(-c4ccc(C(F)(F)F)cc4)c4ccccc4nc-3cc2Nc2cccnc2C)CC1 (stereo not drawn)	0.011 (≈ 0.0197 µM)	> 64	5818
Cc1ccc(Nc2cc3nc4ccccc4n(-c4ccc(C(F)(F)F)cc4)c-3c/c2=N\C(C)C)cn1	0.03 (≈ 0.0615 µM)	34.4 (≈ 70.6 µM)	1147
Clc1ccc(-n2c3c/c(=N\C4CCOCC4)c(Nc4cccnc4)cc-3nc3ccccc32)cc1	0.03 (≈ 0.0622 µM)	2.5 (≈ 5.19 µM)	83
COC1CCC(/N=c2\cc3n(-c4ccc(Cl)cc4)c4ccccc4nc-3cc2Nc2cccnc2)CC1 (stereo not drawn)	0.03 (≈ 0.0588 µM)	12 (≈ 23.6 µM)	401
CN1CCC(/N=c2\cc3n(-c4ccc(Cl)cc4)c4ccccc4nc-3cc2Nc2cccnc2)CC1	0.125 (≈ 0.253 µM)	5.58 (≈ 11.3 µM)	45
CC(C)CN1CCC(/N=c2\cc3n(-c4ccc(Cl)cc4)c4ccccc4nc-3cc2Nc2cccnc2)CC1	0.25 (≈ 0.465 µM)	15.1 (≈ 28 µM)	60
Clc1ccc(-n2c3c/c(=N\CCN4CCOCC4)c(Nc4cccnc4)cc-3nc3ccccc32)cc1	0.25 (≈ 0.489 µM)	4.02 (≈ 7.87 µM)	16
Fc1ccc(-n2c3c/c(=N\C4CCOCC4)c(Nc4cccnc4)cc-3nc3ccccc32)cc1	0.06 (≈ 0.129 µM)	7.36 (≈ 15.8 µM)	123
COC1CCC(/N=c2\cc3n(-c4ccc(F)cc4)c4ccccc4nc-3cc2Nc2cccnc2)CC1 (stereo not drawn)	0.12 (≈ 0.243 µM)	> 64	533
CN1CCC(/N=c2\cc3n(-c4ccc(F)cc4)c4ccccc4nc-3cc2Nc2cccnc2)CC1	0.25 (≈ 0.522 µM)	6.44 (≈ 13.5 µM)	26
CC(C)CN1CCC(/N=c2\cc3n(-c4ccc(F)cc4)c4ccccc4nc-3cc2Nc2cccnc2)CC1	0.125 (≈ 0.24 µM)	30.3 (≈ 58.1 µM)	242

Source: ChEMBL document CHEMBL2176968, “Identification of less lipophilic riminophenazine derivatives for the treatment of drug-resistant tuberculosis” (J Med Chem, 2012)
